Test results: ChEMBL document CHEMBL1130261, “Identification of novel farnesyl protein transferase inhibitors using three-dimensional database searching methods” (J Med Chem, 1997)

Tests used:
Type in all cases: protein-complex assay
[1] = target: T1, Protein farnesyltransferase (Homo sapiens, UniProt P49354+P49356); experiment: Inhibitory activity against recombinant human farnesyltransferase
[2] = target: Protein farnesyl/geranylgeranyl transferase (Homo sapiens) (UniProt P49354+P49356+P53609); experiment: Selectivity was expressed as the ratio of the Geranylgeranyl transferase type I to FPT inhibitory activities (IC50)
[3] = target: T1, Protein farnesyltransferase; experiment: Inhibitory activity against farnesyltransferase (FPT) (20 ug/mL)
Outline: (§1)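 Primary scintillation proximity assay (SPA) following the kit protocol, with a biotinylated substrate peptide bearing the K-Ras carboxy-terminal sequence.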

[4] = target: Geranylgeranyl transferase type I (Homo sapiens, UniProt P49354+P53609); experiment: Inhibitory activity against Geranylgeranyl transferase type I
[5] = target: T1, Protein farnesyltransferase; experiment: Inhibition of farnesyltransferase (FTP) at 20 ug/mL; outline: as §1
[6] = target: T1, Protein farnesyltransferase; experiment: Inhibition of Farnesyltransferase
[7] = target: T1, Protein farnesyltransferase; experiment: Inhibition of Farnesyltransferase (FPT) in FPT Ras/TCA assay
Outline: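 Secondary FPT assay measuring transfer of [³H]farnesyl from [³H]farnesyl pyrophosphate to His₆-H-Ras-CVLS. Labelled protein was collected by TCA precipitation. IC50 values were obtained from this Ras/TCA format.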

SMILES | IC50 [1] [µM] | inhibition [3] [%] | also measured
O=C(Nc1ccccn1)N1CCN(C2c3ccc(Cl)cc3CCc3cccnc32)CC1 (stereo not given) | 0.95 |  | 
O[C@H]1c2cc3c(cc2S[C@H]1Cn1ccnc1)CCCC3 | > 70 |  | 
OCc1nccn1C[C@H]1Sc2cc(Cl)ccc2[C@H]1OCc1ccsc1Cl |  | 30 | 
O=C(Cc1ccncc1)N1CCC(=C2c3ccccc3CCc3ccccc32)CC1 | 1.14 |  | 
Clc1cccc2c1S[C@H](Cn1ccnc1)[C@@H]2OCc1ccsc1Cl | 6 | 92 | 
NC1CCC(C(=O)N2CCC(=C3c4ccc(Cl)cc4CCc4cccnc43)CC2)CC1 (stereo not given) | 5 |  | 
OC1c2ccc(Cl)cc2SC1Cn1ccnc1 (stereo not given) |  | 58 | 
COC(=O)[C@@H](Cc1ccccc1)NC(=O)[C@@H](Cc1c[nH]c2ccccc12)NC(=O)[C@H](Cc1ccccc1)CP(=O)(O)O | 0.7 |  | 
O=C(Nc1ccncc1)N1CCC(=C2c3ccc(Cl)cc3CCc3cccnc32)CC1 | 0.87 |  | 
Cc1cccc2c1[C@@H](O)[C@@H](Cn1ccnc1)S2 | 266 | 14 | 
O=C(Cc1ccccn1)N1CCC(=C2c3ccc(Cl)cc3CCc3cccnc32)CC1 | 2 |  | 
FC(F)(F)c1ccc2c(c1)S[C@H](Cn1ccnc1)[C@@H]2OCc1ccsc1Cl | 10.7 | 75 | 
CC(C)C(CP(=O)(O)C(Cc1ccccc1)NC(=O)OCc1ccccc1)C(=O)N[C@H](Cc1c[nH]c2ccccc12)C(=O)N[C@H](C)C(=O)O (stereo not given in full) | 1 |  | 
O=C(Nc1ccncc1)C1CCN(C2c3ccc(Cl)cc3CCc3cccnc32)CC1 (stereo not given) | 9.2 |  | 
Cc1onc(-c2ccccc2)c1CO[C@@H]1c2ccc(Cl)cc2S[C@@H]1Cn1ccnc1 | 2.5 | 90 | 
Fc1ccc2c(c1)S[C@H](Cn1ccnc1)[C@@H]2OCc1ccsc1 | 13.6 | 91 | 
O[C@@H]1c2ccc(C(F)(F)F)cc2S[C@@H]1Cn1ccnc1 |  | 42 | 
Clc1sccc1CO[C@@H]1c2c(ccc3c2CCCC3)S[C@@H]1Cn1ccnc1 | 0.2 | 90 | Selectivity ratio [2]: 84; IC50 [4]: 16.8 µM
CC(=O)N1CCN(c2nc(CO[C@@H]3c4cc(C(C)(C)C)ccc4S[C@@H]3Cn3ccnc3)ns2)CC1 |  | 86 | IC50 [4]: > 39 µM
Clc1sccc1CO[C@@H]1c2cc3c(cc2S[C@@H]1Cn1ccnc1)CCCC3 | 10.8 | 61 | 
Fc1ccc2c(c1)[C@@H](OCc1ccsc1Cl)[C@@H](Cn1ccnc1)S2 | 1.8 | 95 | Selectivity ratio [2]: 18.9; IC50 [4]: 34.1 µM
O=C(Cc1cccnc1)N1CCN(C(c2ccc(Cl)cc2)c2ccccn2)CC1 (stereo not given) | 38.3 |  | 
Clc1sccc1CO[C@@H]1c2ccc3ccccc3c2S[C@@H]1Cn1ccnc1 | 1.5 | 76 | Selectivity ratio [2]: 10; IC50 [4]: 15 µM

SMILES | IC50 [1] [µM] | inhibition [3] [%] | also measured
[O-][S+]1c2cc(Cl)ccc2[C@@H](OCc2ccsc2Cl)[C@H]1Cn1ccnc1 (stereo not given in full) | 20.8 | 79 | 
Clc1ccc2c(c1)S[C@H](Cn1ccnc1)[C@@H]2OCc1cnc2cc3c(cc2c1Cl)OCO3 | 2.5 | 69 | IC50 [7]: 3.1 µM; Selectivity ratio [2]: 0.6; IC50 [4]: 1.4 µM
O[C@@H]1c2cc(F)ccc2S[C@@H]1Cn1ccnc1 |  | 23 | 
CC(C)(C)CC(=O)N1CCC(=C2c3ccc(Cl)cc3CCc3cccnc32)CC1 | 9.8 |  | 
O=C(Cc1ccccc1)N1CCC(=C2c3ccc(Cl)cc3CCc3cccnc32)CC1 | 0.8 |  | 
Clc1cccc2c1[C@@H](OCc1ccsc1Cl)[C@@H](Cn1ccnc1)S2 | 1.3 | 89 | Selectivity ratio [2]: 28.1; IC50 [4]: 36.5 µM
O[C@@H]1c2cc(Br)ccc2S[C@@H]1Cn1ccnc1 |  | 44 | 
O[C@@H]1c2cccc(Cl)c2S[C@@H]1Cn1ccnc1 |  | 44 | 
O[C@@H]1c2ccc(F)cc2S[C@@H]1Cn1ccnc1 |  | 38 | 
O=C(Cc1cccnc1)N1CCC(=C2c3ccc(Cl)cc3CCc3cccnc32)CC1 | 0.6 |  | 
C=C1CC2C3C=C(Cl)C4=CC(=O)C(Br)CC4(C)C3CCC2(C)[C@@]1(O)C(C)=O (stereo not given in full) | 1.8 |  | 
O=C(Nc1cccnc1)N1CCN(C2c3ccc(Cl)cc3CCc3cccnc32)CC1 (stereo not given) | 1.3 |  | 
O=C(Cc1ccncc1)N1CCC(=C2c3ccc(Cl)cc3CCc3ccc[n+]([O-])c32)CC1 | 2.1 |  | 
O=C(O)c1ccc(C(=O)N2CCC(=C3c4ccc(Cl)cc4CCc4cccnc43)CC2)cc1 | 5.3 |  | 
OC1c2cc(Cl)ccc2SC1Cn1ccnc1 (stereo not given) | > 75 |  | 
Clc1sccc1CO[C@@H]1c2cc(Br)ccc2S[C@@H]1Cn1ccnc1 | 1.1 | 88 | Selectivity ratio [2]: 12.9; IC50 [4]: 14.2 µM
O=C(Cc1ccncc1)N1CCC(=C2c3ccccc3CSc3ccccc32)CC1 | 2.3 |  | 
Clc1ccc2c(c1)S[C@H](CN1CCOCC1)[C@@H]2OCc1ccsc1Cl |  | 2 | 
[O-][n+]1ccc(CN2CCC(=C3c4ccccc4CCc4cccnc43)CC2)cc1 | 1830 |  | 
O=C(Cc1ccccc1)N1CCN(C2c3ccc(Cl)cc3CCc3cccnc32)CC1 (stereo not given) | 2.7 |  | 
Clc1sccc1CO[C@@H]1c2ccccc2S[C@@H]1Cn1ccnc1 | 1.1 | 94 | Selectivity ratio [2]: 42.5; IC50 [4]: 46.8 µM
CN1CCC(C2c3ccccc3CCc3cccnc32)CC1 (stereo not given) | 724 |  | 

Further lines, with some results ahead:

IC50 [1] [µM] | inhibition [3] [%] | SMILES | also measured
0.7 | 91 | Fc1ccc2c(c1)[C@@H](OCc1ccc(Cl)cc1Cl)[C@@H](Cn1ccnc1)S2 | Selectivity ratio [2]: 26.1; IC50 [4]: 18.3 µM
16 | 95 | Clc1ccc2c(c1)S[C@H](Cn1ccnc1)[C@@H]2OCc1ccsc1 | 
 | 89 | Clc1ccc2c(c1)S[C@H](Cn1ccnc1)[C@@H]2OCc1cc(Cl)sc1Cl | 
2 | 88 | Clc1ccc2c(c1)S[C@H](Cn1ccnc1)[C@@H]2OCc1ccc(Cl)s1 | Selectivity ratio [2]: 2.5; IC50 [4]: 5 µM
2.3 | 96 | Clc1ccc2c(c1)S[C@H](Cn1ccnc1)[C@@H]2OCc1ccsc1Cl | 
8.5 | 88 | C=CCO[C@@H]1c2ccc(Cl)cc2S[C@@H]1Cn1ccnc1 | 
10.7 | 90 | Clc1ccc2c(c1)S[C@H](Cn1ccnc1)[C@@H]2OCc1cscn1 | 
1.4 | 93 | Clc1cc2c(cc1Cl)C(OCc1ccsc1Cl)C(Cn1ccnc1)S2 (stereo not given) | Selectivity ratio [2]: 2.1; IC50 [4]: 2.9 µM
45.9 | 60 | O=S1(=O)c2cc(Cl)ccc2C(OCc2ccc(Cl)cc2Cl)C1Cn1ccnc1 (stereo not given) | 
1.4 | 83 | Clc1ccc(COC2c3c(Cl)cc(Cl)cc3SC2Cn2ccnc2)cc1 (stereo not given) | Selectivity ratio [2]: 13.4; IC50 [4]: 18.8 µM
3.2 | 80 | Clc1ccc2c(c1)S[C@H](Cn1ccnc1)[C@@H]2OCc1c(Cl)ccc2c1OCO2 | 
2 | 68 | Clc1ccc2c(c1)S[C@H](Cn1ccnc1)[C@@H]2OCc1c(Cl)sc2ccccc12 | Selectivity ratio [2]: 19; IC50 [4]: 38 µM
1.2 | 95 | Clc1ccc2c(c1)S[C@H](Cn1ccnc1)[C@@H]2OCc1ccc(Cl)c(Cl)c1 | Selectivity ratio [2]: 10.8; IC50 [4]: 12.9 µM
12.3 | 60 | Clc1ccc(COC2c3c(Cl)cc(Cl)cc3SC2Cn2ccnc2)c(Cl)c1 (stereo not given) | 
4.4 | 92 | Fc1cccc(Cl)c1CO[C@@H]1c2ccc(Cl)cc2S[C@@H]1Cn1ccnc1 | 
1.3 |  | Clc1ccc2c(c1)S[C@H](Cn1ccnc1)[C@@H]2OCc1cccnc1Cl | inhibition [5]: 95%; Selectivity ratio [2]: 2.5; IC50 [4]: 3.3 µM
1.3 | 95 | Clc1ccc(COC2c3c(Cl)cccc3SC2Cn2ccnc2)cc1 (stereo not given) | IC50 [6]: 16 µM
0.7 | 96 | Fc1ccc2c(c1)[C@@H](OCc1ccc(Cl)c(Cl)c1)[C@@H](Cn1ccnc1)S2 | Selectivity ratio [2]: 14; IC50 [4]: 9.8 µM
2.5 | 92 | Clc1ccc2c(c1)C(OCc1ccsc1Cl)C(Cn1ccnc1)S2 (stereo not given) | 
5.3 | 85 | Clc1ccc2c(c1)C(OCc1c(Cl)cccc1Cl)C(Cn1ccnc1)S2 (stereo not given) | 
5.4 | 75 | Clc1ccc(COC2c3ccc(Cl)cc3SC2Cn2ccnc2)c(Cl)c1 (stereo not given) | 
2.3 | 94 | Fc1ccc2c(c1)[C@@H](OCc1c(F)cccc1Cl)[C@@H](Cn1ccnc1)S2 | 
0.2 | 99 | Clc1ccc(COC2c3cc(Cl)ccc3SC2Cn2ccnc2)c(Cl)c1 (stereo not given) | Selectivity ratio [2]: 3.5; IC50 [4]: 0.7 µM
2.7 | 90 | Fc1ccc2c(c1)[C@@H](OCc1c(Cl)cccc1Cl)[C@@H](Cn1ccnc1)S2 | 
1.6 | 86 | Clc1cc(Cl)c2c(c1)[C@@H](OCc1ccsc1Cl)[C@@H](Cn1ccnc1)S2 | Selectivity ratio [2]: 10.1; IC50 [4]: 16.2 µM
